Experimental data from ChEMBL document CHEMBL2021852 (ACS Med Chem Lett, 2011).
The source made the active and inactive calls. No cut-off for these calls is given here.

Assays:
Salmonella typhimurium [1] = assay: Mutagenicity against Salmonella typhimurium in the presence of S9-mix; format: toxicity, organism-based; conditions: salmonella enterica subsp. enterica serovar typhimurium
L5178Y [2] = assay: Genotoxicity against TK-positive mouse L5178Y cells; format: toxicity, cell-based
[3] = Fraction unbound in dog plasma; format: ADME, cell-free, Canis lupus familiaris
L5178Y [4] = assay: Genotoxicity against TK-negative mouse L5178Y cells; format: toxicity, cell-based
Renin [5] = molecular target: T1, Renin (Homo sapiens, UniProt P00797); assay: Inhibition of human recombinant renin using H-Asp-Arg-Val-Tyr-Ile-His-Pro-Phe-His-Leu-Val-Ile-His-Asn-OH as substrate assessed as formation of angiotensin1 product after 2 hrs by competive radioimmunoassay
T1 sequence (P00797 whole entry): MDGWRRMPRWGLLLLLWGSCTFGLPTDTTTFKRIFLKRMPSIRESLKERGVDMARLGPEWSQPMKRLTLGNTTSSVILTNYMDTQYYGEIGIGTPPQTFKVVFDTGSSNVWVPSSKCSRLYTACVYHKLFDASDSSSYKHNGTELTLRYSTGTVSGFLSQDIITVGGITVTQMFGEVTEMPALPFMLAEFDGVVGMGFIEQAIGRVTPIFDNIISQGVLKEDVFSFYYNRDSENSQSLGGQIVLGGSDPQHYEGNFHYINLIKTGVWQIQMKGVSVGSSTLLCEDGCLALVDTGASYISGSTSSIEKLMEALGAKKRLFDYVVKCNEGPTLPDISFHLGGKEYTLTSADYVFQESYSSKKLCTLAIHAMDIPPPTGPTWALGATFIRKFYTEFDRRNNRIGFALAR
In short: (§1)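 Purified recombinant human renin measured in buffer; each value is the average of at least two replicates.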

Renin [6] = molecular target: T1, Renin; assay: Inhibition of human recombinant renin using DABCYL-gamma-Abu-Ile-His-Pro-Phe-His-Leu-Val-Ile-His-Thr-EDANS as substrate for 60 mins by fluorimetry; in short: as §1
[7] = Fraction unbound in cynomolgus monkey plasma; format: ADME, cell-free, Macaca fascicularis
Salmonella typhimurium [8] = assay: Mutagenicity against Salmonella typhimurium in the absence of S9-mix; format: toxicity, organism-based; conditions: salmonella enterica subsp. enterica serovar typhimurium
Renin [9] = molecular target: T1, Renin; assay: Inhibition of renin in human plasma assessed as formation of angiotensin1 product after 90 mins by competitive radioimmunoassay
In short: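 IC50 for renin inhibition determined in the presence of human plasma; each value is the average of at least two replicates.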

Cytochrome P450 3A4 = Cytochrome P450 3A4 (Homo sapiens, UniProt P08684); assay: Inhibition of CYP3A4 using testosterone as substrate in human liver microsome for 20 mins by HPLC analysis; format: ADME, microsomes
Chain of Cytochrome P450 3A4 (P08684 whole entry): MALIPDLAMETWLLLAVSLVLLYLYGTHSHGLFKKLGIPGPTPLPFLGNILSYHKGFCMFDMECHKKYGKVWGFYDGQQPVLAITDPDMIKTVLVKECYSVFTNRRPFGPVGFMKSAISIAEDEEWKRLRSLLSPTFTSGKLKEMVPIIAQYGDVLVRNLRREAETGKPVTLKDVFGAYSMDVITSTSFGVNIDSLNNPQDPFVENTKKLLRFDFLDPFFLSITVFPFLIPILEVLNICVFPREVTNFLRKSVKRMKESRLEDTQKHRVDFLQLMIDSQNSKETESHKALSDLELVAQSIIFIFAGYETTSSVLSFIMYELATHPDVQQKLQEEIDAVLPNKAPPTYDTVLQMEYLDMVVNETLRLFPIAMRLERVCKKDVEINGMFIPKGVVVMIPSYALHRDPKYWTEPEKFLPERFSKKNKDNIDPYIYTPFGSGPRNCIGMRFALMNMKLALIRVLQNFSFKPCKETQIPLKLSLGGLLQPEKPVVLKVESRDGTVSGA
In short: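 CYP3A4 inhibition measured in human liver microsomes; IC50 is the average of at least two replicates.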

Rattus norvegicus = assay: Antihypertensive activity in double transgenic rat expressing human renin assessed as reduction in mean arterial blood pressure at 10 mg/kg, po after 24 hrs; format: functional, organism-based; parameters: dose 10 mg/kg; conditions: Artery
In short: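 Double transgenic rats expressing human renin and angiotensinogen, with severe hypertension dependent on human renin, received 10 mg/kg orally. Mean arterial pressure was followed over time, including at t = 24 h.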

[10] = molecular target: Beta-secretase 1 (Homo sapiens) (UniProt P56817); assay: Inhibition of BACE using SEVNLDAEFK(Dnp)NH2 as substrate at 10 uM incubated for 10 mins prior to substrate addition measured for 1 hr by FRET analysis
Chain of Beta-secretase 1 (Homo sapiens) (P56817 whole entry): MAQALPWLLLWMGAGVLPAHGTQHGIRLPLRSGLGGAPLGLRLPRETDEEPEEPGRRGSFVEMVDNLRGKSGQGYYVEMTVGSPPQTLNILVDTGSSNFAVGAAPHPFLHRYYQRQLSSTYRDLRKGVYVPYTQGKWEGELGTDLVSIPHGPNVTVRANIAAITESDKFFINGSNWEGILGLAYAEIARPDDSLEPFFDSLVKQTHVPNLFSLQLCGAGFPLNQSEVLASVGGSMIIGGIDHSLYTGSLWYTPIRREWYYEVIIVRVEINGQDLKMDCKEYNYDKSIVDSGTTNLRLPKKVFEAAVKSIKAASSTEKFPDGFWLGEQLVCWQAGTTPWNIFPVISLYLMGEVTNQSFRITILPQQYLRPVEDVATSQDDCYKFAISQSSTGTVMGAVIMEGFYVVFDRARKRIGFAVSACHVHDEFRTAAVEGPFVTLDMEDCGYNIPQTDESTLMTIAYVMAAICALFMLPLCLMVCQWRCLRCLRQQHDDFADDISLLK

[11] = molecular target: Cathepsin D (Homo sapiens) (UniProt P07339); assay: Inhibition of human cathepsin D using Mca-GKPILFFRLK(Dnp)-D-Arg-NH2 as substrate at 10 uM incubated for 10 mins prior to substrate addition measured for 1 hr by FRET analysis
Chain of Cathepsin D (Homo sapiens) (P07339 65-162 limits assumed): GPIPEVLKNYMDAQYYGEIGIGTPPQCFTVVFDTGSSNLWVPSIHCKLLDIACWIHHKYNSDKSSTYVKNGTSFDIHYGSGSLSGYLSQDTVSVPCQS
Chain of Cathepsin D (Homo sapiens) (P07339 169-412 limits assumed): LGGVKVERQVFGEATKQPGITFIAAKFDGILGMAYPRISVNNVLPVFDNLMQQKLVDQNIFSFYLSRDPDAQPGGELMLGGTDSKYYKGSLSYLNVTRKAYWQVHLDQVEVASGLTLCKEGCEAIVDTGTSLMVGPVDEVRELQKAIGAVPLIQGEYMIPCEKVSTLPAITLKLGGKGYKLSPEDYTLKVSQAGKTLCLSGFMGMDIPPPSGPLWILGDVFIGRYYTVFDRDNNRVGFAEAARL

[12] = molecular target: T2, Cathepsin E (Homo sapiens) (UniProt P14091); assay: Inhibition of human recombinant cathepsin E using Mca-GKPILFFRLK(Dnp)-D-Arg-NH2 as substrate at 10 uM incubated for 10 mins prior to substrate addition measured for 1 hr by FRET analysis
T2 sequence (whole entry): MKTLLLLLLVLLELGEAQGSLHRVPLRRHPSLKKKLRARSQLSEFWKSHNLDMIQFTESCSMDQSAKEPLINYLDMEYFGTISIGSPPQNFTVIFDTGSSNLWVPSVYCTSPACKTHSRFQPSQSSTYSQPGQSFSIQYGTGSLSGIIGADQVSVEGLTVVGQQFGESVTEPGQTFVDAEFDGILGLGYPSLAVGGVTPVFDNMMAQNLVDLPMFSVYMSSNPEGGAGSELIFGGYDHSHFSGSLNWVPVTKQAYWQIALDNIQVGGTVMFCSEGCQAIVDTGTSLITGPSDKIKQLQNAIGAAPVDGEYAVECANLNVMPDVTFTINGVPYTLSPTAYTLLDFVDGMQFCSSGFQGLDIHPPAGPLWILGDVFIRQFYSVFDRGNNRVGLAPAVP

[13] = Oral bioavailability in rat at 8.2 mg/kg; format: ADME, organism-based; conditions: in vivo
In short: (§2)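 Compounds were dosed as fumarate salts in separate intravenous and oral arms. Oral AUC(0–t), IV half-life, IV clearance, Vss and oral bioavailability (F) were derived from the plasma levels.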

[14] = Clearance in rat at 1.6 mg/kg, iv; format: ADME, organism-based; parameters: dose 1.6 mg/kg, route intravenous; conditions: in vivo; in short: as §2
[15] = AUC (0 to t) in rat at 8.2 mg/kg, po; format: ADME, organism-based; parameters: dose 8.2 mg/kg, route oral; conditions: plasma; in short: as §2
[16] = Half life in rat at 1.6 mg/kg, iv; format: ADME, organism-based; parameters: dose 1.6 mg/kg, route intravenous; conditions: in vivo; in short: as §2
[17] = Volume of distribution at steady state in rat at 1.6 mg/kg, iv and 8.2 mg/kg, po; format: ADME, organism-based; conditions: in vivo, read-out: Vdss; in short: as §2
[18] = Half life in rat at 2 mg/kg, iv; format: ADME, organism-based; parameters: dose 2 mg/kg, route intravenous; conditions: in vivo; in short: as §2
[19] = Half life in cynomolgus monkey at 1 mg/kg, iv; format: ADME, organism-based, Macaca fascicularis; parameters: dose 1 mg/kg, route intravenous; conditions: in vivo; in short: as §2
[20] = AUC (0 to t) in dog at 1 mg/kg, po; format: ADME, organism-based, Canis lupus familiaris; parameters: dose 1 mg/kg, route oral; conditions: plasma; in short: as §2
[21] = Half life in dog at 1 mg/kg, iv; format: ADME, organism-based, Canis lupus familiaris; parameters: dose 1 mg/kg, route intravenous; conditions: in vivo
[22] = AUC (0 to t) in rat at 10 mg/kg, po; format: ADME, organism-based; parameters: dose 10 mg/kg, route oral; conditions: plasma; in short: as §2
[23] = Oral bioavailability in dog at 1 mg/kg; format: ADME, organism-based, Canis lupus familiaris; conditions: in vivo; in short: as §2
[24] = Clearance in dog at 1 mg/kg, iv; format: ADME, organism-based, Canis lupus familiaris; parameters: dose 1 mg/kg, route intravenous; conditions: in vivo
[25] = Oral bioavailability in cynomolgus monkey at 2 mg/kg; format: ADME, organism-based, Macaca fascicularis; conditions: in vivo; in short: as §2
[26] = Clearance in cynomolgus monkey at 1 mg/kg, iv; format: ADME, organism-based, Macaca fascicularis; parameters: dose 1 mg/kg, route intravenous; conditions: in vivo; in short: as §2
[27] = Clearance in dog at 0.5 mg/kg, iv; format: ADME, organism-based, Canis lupus familiaris; parameters: dose 0.5 mg/kg, route intravenous; conditions: in vivo; in short: as §2
[28] = Clearance in rat at 2 mg/kg, iv; format: ADME, organism-based; parameters: dose 2 mg/kg, route intravenous; conditions: in vivo; in short: as §2
[29] = Half life in dog at 0.5 mg/kg, iv; format: ADME, organism-based, Canis lupus familiaris; parameters: dose 0.5 mg/kg, route intravenous; conditions: in vivo; in short: as §2
[30] = AUC (0 to t) in cynomolgus monkey at 2 mg/kg, po; format: ADME, organism-based, Macaca fascicularis; parameters: dose 2 mg/kg, route oral; conditions: plasma; in short: as §2
[31] = Volume of distribution at steady state in dog at 0.5 mg/kg, iv and 1 mg/kg, po; format: ADME, organism-based, Canis lupus familiaris; conditions: in vivo, read-out: Vdss; in short: as §2
[32] = Volume of distribution at steady state in rat at 2 mg/kg, iv and 10 mg/kg, po; format: ADME, organism-based; conditions: in vivo, read-out: Vdss; in short: as §2
[33] = Volume of distribution at steady state in cynomolgus monkey at 1 mg/kg, iv and 2 mg/kg, po; format: ADME, organism-based, Macaca fascicularis; conditions: in vivo, read-out: Vdss; in short: as §2

CN[C@H](CNC(=O)N1CCC[C@@H]([C@@H](OCCNC(=O)OC)c2cccc(Cl)c2)C1)C[C@H]1CCCOC1 [VTP-27999]
Activity (Salmonella typhimurium [1]): Non-toxic
Activity (L5178Y [2]): Non-toxic
fraction unbound [3]: 0.22
Activity (L5178Y [4]): Non-toxic
IC50 (Renin [5]): 0.3 nM
IC50 (Renin [6]): 0.47 nM
fraction unbound [7]: 0.29
Activity (Salmonella typhimurium [8]): Non-toxic
IC50 (Renin [9]): 1.1 nM

CNC[C@@H](NC(=O)N1CCC[C@@H]([C@@H](OCCNC(=O)OC)c2cccc(Cl)c2)C1)[C@@H](O)C1CCCCC1
IC50 (Renin [5]): 0.15 nM
IC50 (Renin [6]): 0.33 nM
IC50 (Cytochrome P450 3A4): 7100 nM
IC50 (Renin [9]): 1.06 nM

CN[C@H](CNC(=O)N1CCC[C@@H]([C@@H](OCCNC(=O)OC)c2cccc(Cl)c2)C1)C[C@H]1CCCOC1
Activity (Rattus norvegicus): Active
inhibition [10]: < 10%
inhibition [11]: < 10%
inhibition [12]: < 10%

CNC[C@H](CC1CCCCC1)NC(=O)N1CCC[C@@H]([C@@](O)(CCCCOC)c2cccc(Cl)c2F)C1.O=C(O)/C=C/C(=O)O
bioavailability [13]: 5.5%
clearance [14]: 30 mL/min/kg
AUC(0-t) [15]: 226 ng·h/mL
half-life [16]: 15.9 h
Vd [17]: 16 L/kg

COCCCOc1cc(C[C@@H](C[C@H](N)[C@@H](O)C[C@H](C(=O)NCC(C)(C)C(N)=O)C(C)C)C(C)C)ccc1OC.COCCCOc1cc(C[C@@H](C[C@H](N)[C@@H](O)C[C@H](C(=O)NCC(C)(C)C(N)=O)C(C)C)C(C)C)ccc1OC.O=C(O)/C=C/C(=O)O [ALISKIREN FUMARATE]
half-life [18]: 39.6 h
half-life [19]: 14.7 h
AUC(0-t) [20]: 149 ng·h/mL
half-life [21]: 16.3 h
AUC(0-t) [22]: 21 ng·h/mL
bioavailability [23]: 11%
clearance [24]: 11 mL/min/kg
bioavailability [25]: 1.4%
clearance [26]: 2.5 mL/min/kg

CN[C@H](CNC(=O)N1CCC[C@@H]([C@@H](OCCNC(=O)OC)c2cccc(Cl)c2)C1)C[C@H]1CCCOC1.O=C(O)/C=C/C(=O)O
half-life [18]: 7.3 h
clearance [27]: 12.9 mL/min/kg
clearance [28]: 128 mL/min/kg
half-life [19]: 12.3 h
half-life [29]: 9.9 h
AUC(0-t) [30]: 404 ng·h/mL
AUC(0-t) [20]: 484 ng·h/mL
Vd [31]: 4 L/kg
Vd [32]: 38 L/kg
bioavailability [23]: 41%
Vd [33]: 4.7 L/kg
bioavailability [25]: 18%
clearance [26]: 29.6 mL/min/kg

CNC[C@H](C[C@H]1CCCOC1)NC(=O)N1CCC[C@@H]([C@@H](OCCNC(=O)OC)c2cccc(Cl)c2)C1
IC50 (Renin [5]): 0.42 nM
IC50 (Renin [6]): 0.56 nM
IC50 (Cytochrome P450 3A4): 28000 nM
IC50 (Renin [9]): 0.48 nM
